SENP7 inh: SENP7 protease inhibition; recombinant SENP7, Z-RLRGG-aminoluciferin luminescence, 40 min; 330,000 compounds, 1.5% hits; inhibition, % at 5 µM;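 active = inhibition above about 50% at the single test dose, limit read from the data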
SENP8 block-1: inhibitors of human SENP8 protease; Q96LD8; purified SENP8, Z-RLRGG-aminoluciferin cleavage, luminescence; inhibition, % at 10 µM; 330,000 compounds, 1.2% hits; in the data active = inhibition above about 50%
SENP6 block: inhibitors of human SENP6 protease; Recombinant SENP6 catalytic domain, aminoluciferin luminescence; inhibition, % at 10 µM; AID 2599; Q9GZR1; 330,000 compounds, 1.8% hits;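 active = inhibition above about 50% at the single tested dose, limit read from the data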
Target sequence (Q9GZR1 628-1112 limits assumed): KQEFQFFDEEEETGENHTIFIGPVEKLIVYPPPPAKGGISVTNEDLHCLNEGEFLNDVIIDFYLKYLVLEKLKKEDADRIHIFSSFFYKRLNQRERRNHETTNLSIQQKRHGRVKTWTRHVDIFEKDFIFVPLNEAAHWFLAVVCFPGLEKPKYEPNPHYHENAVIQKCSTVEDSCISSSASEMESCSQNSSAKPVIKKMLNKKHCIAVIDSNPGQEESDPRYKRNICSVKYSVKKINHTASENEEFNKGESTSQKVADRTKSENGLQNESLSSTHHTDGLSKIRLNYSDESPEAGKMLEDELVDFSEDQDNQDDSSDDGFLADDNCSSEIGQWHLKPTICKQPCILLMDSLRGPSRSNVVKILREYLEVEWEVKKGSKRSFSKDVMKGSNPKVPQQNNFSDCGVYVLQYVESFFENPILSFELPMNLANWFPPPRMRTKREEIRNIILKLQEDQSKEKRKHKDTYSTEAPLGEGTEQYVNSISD
SENP1 FRET inh: inhibitors of human SENP1 SUMO protease catalytic domain; inhibition, % at 10 µM; recombinant SENP1 catalytic domain, CyPet-SUMO1-YPet FRET cleavage; 360,000 compounds, 0.21% hits; AID 624204; Q9P0U3;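 active = inhibition at least 30% at 10 µM, raw YFP signal under a set limit, fluorescence ratio 0.5 to 1.5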
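Test system: human SENP1 catalytic domain; medium: Tris pH 8 buffer plus EDTA, NaCl, BME, BSA, NP40, catalase; incubation: 50 min reaction at room temperature; technique: FRET, CFP and YFP emission; controls: no-enzyme low control and enzyme-plus-DMSO high control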
SENP8 block-2: SENP8 (human) protease inhibition | Q96LD8 | recombinant SENP8, Nedd8 substrate fluorescence | inhibition, % at 20 µM | 360,000 compounds, 0.64% hits; in the data active = inhibition mostly above about 40%, no sharp cut-off; inactive = mostly below about 27%
NRP1-CendR mod: alters CendR peptide binding to human NRP-1; O14786; 360,000 compounds, 0.85% hits; inhibition, % at 25 µM; FAM-RPARPAR peptide binding to NRP-1, fluorescence polarization; AID 602438;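 active = inhibition or corrected inhibition above about 18%, plus a signal ratio from 0.5 to 1.5, limit read from the data, passing the limit was not always enough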
A number is an active result; - = inactive; . = not tested or not shown. The list is not random: actives were taken first. Their share in the collection is about 3.3%.

SMILES	SENP7 inh	SENP8 block-1	SENP6 block	SENP1 FRET inh	SENP8 block-2	NRP1-CendR mod
O=C(Nc1nc2ccccc2[nH]1)c1ccccc1[N+](=O)[O-]	-	-	-	-	-	-
COC(=O)c1ccc(NC(=O)COC(=O)C2CCC2)cc1	-	-	-	-	-	-
COc1cccc(-c2nc3nc(C)cc(C)n3c2NCc2ccccc2)c1	.	.	.	-	-	-
O=C(N/N=C/c1ccncc1)c1ccccn1	-	-	-	-	-	-
COc1ccc(S(=O)(=O)N2CCOCC2)cc1NC(=O)COC(=O)C1COc2ccccc2O1 (stereo unspecified)	-	-	-	-	-	28
C[C@H](NC(=O)c1nc[nH]c1C(=O)N(C)CCO)c1ccccc1	.	.	.	-	-	-
CC(O)[C@H]1CC[C@H]2[C@@H]3CC[C@H]4C[C@@H](O)CC[C@]4(C)[C@H]3C(=O)C[C@]12C (stereo partly specified)	-	-	-	-	-	25.7
COc1ccc(CCN2C(=O)CCC2(C)c2nnnn2-c2c(C)cccc2C)cc1OC (stereo unspecified)	.	.	.	-	-	-
NNc1ncnc2c1cnn2-c1ccccc1	-	-	-	-	-	28.1
O=C(O)C1CSC(c2ccncc2)N1 (stereo unspecified)	-	-	-	64.6	-	-
Cc1ccc(S(=O)(=O)N2c3ccc(S(N)(=O)=O)cc3CC2C)cc1 (stereo unspecified)	-	-	-	-	-	22
O=C1C(=O)c2cccnc2-c2ncccc21	.	.	.	29	110	27
CCN(CC)CCNC(=O)c1ccc(NC(=O)c2cccc(S(=O)(=O)N3c4ccccc4CC3C)c2)cc1 (stereo unspecified)	-	-	-	-	-	29.5
CCOc1ccc(S(=O)(=O)Nc2ccc(C(=O)N/N=C/c3c(C)nn(-c4ccccc4)c3N3CCCC3)cc2)cc1	-	-	-	-	-	21
CCOC(=O)CSc1c(-c2cccs2)[nH]c2ccccc12	-	-	-	-	-	24.8
O=C(NNC(=O)c1ccc(NC(=O)C2CC2)cc1)c1ccc(F)cc1	-	-	-	-	-	-
CC1Oc2ccccc2C=C1/C=N/Nc1ccc(C(=O)O)cc1 (stereo unspecified)	89.0	96.2	96.4	-	-	-
Nc1nc(SCc2cccnc2)c2ncn(C3OC(CO)C(O)C3O)c2n1 (stereo unspecified)	.	.	.	-	-	-
Cc1ccc(C(=O)NCCN2C3=NC[C@H](C)N3C[C@H]2Cc2ccc(O)cc2)cc1Br	-	-	-	-	-	25.1
Cc1c(C(=O)N2CCOCC2)c(S(=O)(=O)Nc2cccc(F)c2)c(C)n1C	-	-	-	-	-	-
COc1ccc(Cl)cc1NC(=O)CN(C)C(=O)c1cc(-c2ccncc2)nc2ccccc12	-	-	-	-	-	-
CC(=O)[C@@H]1[C@@H]2C(=O)N(c3ccc(F)c(Cl)c3)C(=O)[C@@H]2C2c3ccccc3C=CN21 (stereo partly specified)	-	-	-	.	.	.
CCOc1ccc(Nc2nc(N)c3ccccc3n2)cc1	101	96	96	-	-	-
O=C1c2[nH]c3ccccc3c2CC1N1C(=O)c2ccccc2C1=O (stereo unspecified)	.	.	.	-	-	-
Cc1cc(C)nc(SCc2cn3c(C)cccc3n2)n1	-	-	-	-	-	-
CSc1ncccc1C(=O)Nc1nc2ccc(S(C)(=O)=O)cc2s1	-	-	-	-	-	-
CC(C)(C)NC(=O)C(C1CC1)n1c(=O)c(-c2ccccc2)nc2ccccc21 (stereo unspecified)	.	.	.	-	-	-
Cc1ccc(OCC(=O)c2c(N)n(C)c(=O)n(C)c2=O)c([N+](=O)[O-])n1	-	-	-	-	-	20.6
CCn1cc(C(=O)NCc2cccs2)c(=O)c2ccc(C)nc21	-	-	-	-	-	27.8
O=C(O)c1cccc(NS(=O)(=O)c2ccc3c(c2)C(=O)c2ccccc2C3=O)c1	-	-	-	-	-	-
